Measured values from different studies.
Compare with care: the assays were run in different laboratories.
Target: Serine/threonine-protein kinase DCLK1 (DCLK1, Homo sapiens, UniProt O15075)
Technique: competition with immobilised ligand
Sequence (O15075 1-740, as in one of the studies): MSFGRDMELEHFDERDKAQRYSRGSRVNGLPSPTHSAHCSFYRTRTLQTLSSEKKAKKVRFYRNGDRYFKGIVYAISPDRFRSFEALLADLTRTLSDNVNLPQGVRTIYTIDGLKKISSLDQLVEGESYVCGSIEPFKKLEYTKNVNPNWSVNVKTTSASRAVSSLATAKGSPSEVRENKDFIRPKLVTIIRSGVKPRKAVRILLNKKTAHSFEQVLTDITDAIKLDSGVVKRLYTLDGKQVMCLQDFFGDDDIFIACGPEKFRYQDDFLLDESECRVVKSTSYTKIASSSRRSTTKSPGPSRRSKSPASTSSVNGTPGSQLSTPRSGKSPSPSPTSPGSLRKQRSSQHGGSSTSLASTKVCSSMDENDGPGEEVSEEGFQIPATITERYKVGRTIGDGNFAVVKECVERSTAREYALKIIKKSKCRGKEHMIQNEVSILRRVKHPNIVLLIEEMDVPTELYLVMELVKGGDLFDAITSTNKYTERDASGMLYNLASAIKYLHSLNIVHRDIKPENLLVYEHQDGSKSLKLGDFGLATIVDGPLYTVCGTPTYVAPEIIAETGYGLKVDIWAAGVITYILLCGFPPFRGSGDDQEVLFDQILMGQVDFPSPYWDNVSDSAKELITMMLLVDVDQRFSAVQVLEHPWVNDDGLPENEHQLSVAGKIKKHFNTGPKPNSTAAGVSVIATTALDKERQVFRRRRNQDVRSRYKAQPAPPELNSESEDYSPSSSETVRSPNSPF

Compound | assay | setting | remaining binding [%]
COc1cc(N2CCN(C)CC2)ccc1Nc1ncc2c(n1)N(C)c1ccccc1C(=O)N2CC(F)(F)F | binding | 1 µM | < 10
C[C@@H]1CCN(c2nccc(-c3cnn4ncccc34)n2)C1 | binding | 1 µM | 84
O=C(c1ccc(Nc2ncc(Cl)c(-c3ccc(Cl)s3)n2)cc1)N1CCC(N2CCCC2)CC1 | binding | 1 µM | 69
Cc1c(NC(=O)c2cc(C(N)=O)nc3cc(F)ccc23)c(C(F)(F)F)nn1Cc1ccc(C#N)cc1 | cell-free assay | 1 µM | 85
COc1ccnn2ncc(-c3ccnc(N(C)C)n3)c12 | binding | 1 µM | 80
O=C(NCCCN1CCOCC1)c1ccc(Nc2ncc(Cl)c(-c3ccc(Cl)s3)n2)cc1 | binding | 1 µM | 56
Cc1cc(-c2cc(C(F)(F)F)ccc2O[C@H]2C[C@@]2(CNS(=O)(=O)c2ccc([N+](=O)[O-])cc2)c2ccc(F)cc2F)[nH]n1 | cell-free assay | 0.3 µM | 32
Cc1cnn2ncc(-c3ccnc(N(C)C)n3)c2c1 | binding | 1 µM | 91
Cc1cnc(Nc2ccc(C(=O)N3CCC(N4CCCC4)CC3)cc2)nc1-c1cc2ccccc2s1 | binding | 1 µM | 68
c1cncc(-c2cccc(Nc3nccc(NC4CCCCC4)n3)c2)c1 | binding | 10 µM | 92
CN(C)c1nccc(-c2cnc3ncccn23)n1 | binding | 1 µM | 61
CC(=O)Nc1c(C(C)=O)c(=O)n(C)c2nc(-c3ccc(Cl)cc3Cl)c(-c3ccc(Cl)cc3)cc12 | cell-free assay | 1 µM | 100
COc1cnc(Nc2cccc(S(N)(=O)=O)c2)nc1N1CCN(c2ccccc2)CC1 | binding | 1 µM | 92
COc1ccc2cc(OCC3(C(=O)O)CN(C(=O)c4ccc(F)cc4)C3)ccc2c1 | cell-free assay | 1 µM | 100
O=C(Nc1c[nH]nc1C(=O)NC1CCNCC1)c1cc(F)cc(F)c1 | binding | 1 µM | 79
CC(C)CC(=O)N1CCc2nc(-c3ccc(Br)cc3)nc(N(C)Cc3ccccc3)c2C1 | cell-free assay | 0.1 µM | 100
CC(C)(C)c1ccc(-c2nc(CBr)nn2-c2cccc(O)c2)cc1 | cell-free assay | 10 µM | 100
Cc1nccc(COC(=O)N2C[C@@H]3[C@@H](CNC(=O)c4ccc5[nH]nnc5c4)[C@@H]3C2)n1 | cell-free assay | 1 µM | 90
F[C@@H]1CCN(c2nccc(-c3cnn4ncccc34)n2)C1 | binding | 1 µM | 82
C[C@@H]1CN(c2ccc3ncc(-c4ccc5[nH]nc(C6CC6)c5c4)n3n2)C[C@H](C)O1 | binding | 0.5 µM | 100
CCN1CCN(Cc2ccc(C(=O)Nc3ccc(C)c(Oc4ccc5c(c4)CC(=O)N5)c3)cc2C(F)(F)F)CC1 | binding | 1 µM | 88
CN(CCCC(F)(F)F)c1nccc(-c2cnn3ncccc23)n1 | binding | 1 µM | 90
CN([C@@H]1CCc2c(CC(=O)O)c3cc(S(C)(=O)=O)ccc3n2C1)S(=O)(=O)c1ccc(F)cc1 | cell-free assay | 1 µM | 79
N[C@@H]1CCN(c2nccc(-c3cnn4ncccc34)n2)C1 | binding | 1 µM | 70
CN1CCN(c2cnc3c(C4CCN(C(=O)c5ccc(OC(F)(F)F)cc5N)CC4)ncnc3c2)CC1 | cell-free assay | 1 µM | 85
